Laboratory results as given in the M2OR odorant receptor database.

Legend:
Settings in all cases: stereoisomer not certain
OR11H1 (Homo sapiens) = OR11H1 (Homo sapiens) (UniProt Q8NG94)
Procedure, shortened: (§1)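 Whether a receptor–molecule pair is responsive (active) rests on the original authors' judgment that its measured signal was statistically different from baseline. Pairs without that judgment are non-responsive (inactive). Sources used varied assay methods, commonly transient luciferase assays in mammalian cell lines.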

OR11H12 (Homo sapiens) = OR11H12 (Homo sapiens) (UniProt B2RN74)
Procedure, shortened: as §1

OR11H2 (Homo sapiens) = OR11H2 (Homo sapiens) (UniProt Q8NH07)
Procedure, shortened: as §1

OR11H4 (Homo sapiens) = OR11H4 (Homo sapiens) (UniProt Q8NGC9)
Procedure, shortened: as §1

OR11H6 (Homo sapiens) = OR11H6 (Homo sapiens) (UniProt Q8NGC7)
Procedure, shortened: as §1

OR11L1 (Homo sapiens) = OR11L1 (Homo sapiens) (UniProt Q8NGX0)
Procedure, shortened: as §1

OR12D2 (Homo sapiens) = OR12D2 (Homo sapiens) (UniProt P58182)
Procedure, shortened: as §1

OR12D3 (Homo sapiens) = OR12D3 (Homo sapiens) (UniProt Q9UGF7)
Procedure, shortened: as §1

OR11H7 (Homo sapiens) = OR11H7 (Homo sapiens) (UniProt Q8NGC8)
Procedure, shortened: as §1

OR12D1 (Homo sapiens) = OR12D1 (Homo sapiens) (UniProt P0DN82)
Procedure, shortened: as §1

Measured: odorant receptor agonist call;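 note: active if original authors judged signal statistically different from baseline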

Sequence of OR11H12 (Homo sapiens) (B2RN74 whole entry): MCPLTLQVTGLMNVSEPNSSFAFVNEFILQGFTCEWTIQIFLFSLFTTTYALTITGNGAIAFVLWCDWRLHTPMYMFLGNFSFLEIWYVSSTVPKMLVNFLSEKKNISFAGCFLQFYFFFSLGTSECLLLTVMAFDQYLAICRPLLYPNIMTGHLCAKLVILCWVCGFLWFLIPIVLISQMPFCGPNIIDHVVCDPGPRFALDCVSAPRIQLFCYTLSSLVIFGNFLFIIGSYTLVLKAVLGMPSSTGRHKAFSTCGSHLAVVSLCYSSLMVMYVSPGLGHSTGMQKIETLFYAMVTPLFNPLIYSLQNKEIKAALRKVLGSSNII
Sequence of OR11L1 (Homo sapiens) (Q8NGX0 whole entry): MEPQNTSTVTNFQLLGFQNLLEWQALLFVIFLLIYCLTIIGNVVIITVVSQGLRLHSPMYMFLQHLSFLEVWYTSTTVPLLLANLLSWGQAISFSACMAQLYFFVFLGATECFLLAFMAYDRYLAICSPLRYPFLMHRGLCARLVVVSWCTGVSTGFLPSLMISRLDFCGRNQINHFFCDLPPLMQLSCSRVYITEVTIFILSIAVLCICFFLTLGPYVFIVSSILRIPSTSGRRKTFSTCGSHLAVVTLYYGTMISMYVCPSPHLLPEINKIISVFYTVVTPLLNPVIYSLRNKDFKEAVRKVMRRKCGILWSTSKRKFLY
Sequence of OR12D3 (Homo sapiens) (Q9UGF7 whole entry): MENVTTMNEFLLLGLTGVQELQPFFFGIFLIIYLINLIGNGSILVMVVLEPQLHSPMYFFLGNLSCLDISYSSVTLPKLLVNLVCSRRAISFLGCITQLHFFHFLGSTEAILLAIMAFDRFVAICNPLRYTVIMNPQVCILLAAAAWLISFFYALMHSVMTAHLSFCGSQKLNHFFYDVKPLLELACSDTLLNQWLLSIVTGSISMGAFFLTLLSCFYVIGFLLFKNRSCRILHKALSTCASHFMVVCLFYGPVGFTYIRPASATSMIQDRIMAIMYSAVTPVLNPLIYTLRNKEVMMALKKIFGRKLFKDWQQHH
Sequence of OR11H6 (Homo sapiens) (Q8NGC7 whole entry): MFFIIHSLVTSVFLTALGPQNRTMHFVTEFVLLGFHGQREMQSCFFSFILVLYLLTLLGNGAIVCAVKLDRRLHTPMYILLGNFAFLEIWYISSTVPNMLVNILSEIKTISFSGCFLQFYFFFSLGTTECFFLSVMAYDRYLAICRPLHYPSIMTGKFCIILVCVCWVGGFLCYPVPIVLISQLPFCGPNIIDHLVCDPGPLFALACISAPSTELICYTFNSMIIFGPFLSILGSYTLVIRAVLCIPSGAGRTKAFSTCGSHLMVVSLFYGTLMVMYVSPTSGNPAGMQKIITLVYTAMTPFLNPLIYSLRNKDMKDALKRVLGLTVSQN
Sequence of OR11H4 (Homo sapiens) (Q8NGC9 whole entry): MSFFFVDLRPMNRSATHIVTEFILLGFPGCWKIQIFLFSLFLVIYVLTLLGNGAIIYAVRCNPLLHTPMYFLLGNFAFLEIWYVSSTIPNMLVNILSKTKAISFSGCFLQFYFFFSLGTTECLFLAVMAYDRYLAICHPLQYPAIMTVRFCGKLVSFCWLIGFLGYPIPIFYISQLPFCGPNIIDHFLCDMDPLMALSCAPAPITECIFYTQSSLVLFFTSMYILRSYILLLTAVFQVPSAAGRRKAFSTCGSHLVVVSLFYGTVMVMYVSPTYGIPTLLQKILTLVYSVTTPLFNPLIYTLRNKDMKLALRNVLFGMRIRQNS
Sequence of OR11H2 (Homo sapiens) (Q8NH07 whole entry): as the sequence (B2RN74 whole entry) above, with Q7H, T33S, T49I, W68R, C156Y, M181K, R199L, S269P counted along it
Sequence of OR11H1 (Homo sapiens) (Q8NG94 whole entry): as the sequence (B2RN74 whole entry) above, with T33S, W68R, C156Y, V240M counted along it
Sequence of OR12D2 (Homo sapiens) (P58182 whole entry): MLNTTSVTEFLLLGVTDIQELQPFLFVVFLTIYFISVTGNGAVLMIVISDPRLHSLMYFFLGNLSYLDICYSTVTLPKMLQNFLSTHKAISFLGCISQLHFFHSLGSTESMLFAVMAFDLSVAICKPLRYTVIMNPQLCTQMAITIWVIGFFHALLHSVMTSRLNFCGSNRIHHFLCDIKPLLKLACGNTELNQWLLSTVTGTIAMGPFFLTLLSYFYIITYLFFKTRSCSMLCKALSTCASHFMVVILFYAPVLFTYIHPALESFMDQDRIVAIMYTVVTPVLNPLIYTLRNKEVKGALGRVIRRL
Sequence of OR12D1 (Homo sapiens) (P0DN82 as listed by the source): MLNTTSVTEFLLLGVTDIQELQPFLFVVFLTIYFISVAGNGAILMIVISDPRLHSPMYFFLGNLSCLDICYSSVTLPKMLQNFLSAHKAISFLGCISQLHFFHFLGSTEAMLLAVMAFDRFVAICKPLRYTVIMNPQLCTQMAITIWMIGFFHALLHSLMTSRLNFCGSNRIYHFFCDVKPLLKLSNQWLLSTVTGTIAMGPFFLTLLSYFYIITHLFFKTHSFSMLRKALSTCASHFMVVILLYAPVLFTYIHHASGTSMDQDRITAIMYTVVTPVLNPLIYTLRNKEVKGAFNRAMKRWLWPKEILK
Sequence of OR11H7 (Homo sapiens) (Q8NGC8 whole entry): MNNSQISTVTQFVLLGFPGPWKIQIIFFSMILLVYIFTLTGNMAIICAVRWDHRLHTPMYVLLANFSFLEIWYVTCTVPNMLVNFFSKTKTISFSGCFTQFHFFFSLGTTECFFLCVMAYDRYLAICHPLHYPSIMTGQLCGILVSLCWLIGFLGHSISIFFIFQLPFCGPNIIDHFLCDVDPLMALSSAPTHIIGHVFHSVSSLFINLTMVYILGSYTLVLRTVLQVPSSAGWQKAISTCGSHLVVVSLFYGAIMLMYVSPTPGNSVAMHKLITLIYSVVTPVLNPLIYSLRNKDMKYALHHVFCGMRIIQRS

C=CCOC(=O)Cc1ccccc1
not listed: OR11H7 (Homo sapiens) | OR12D1 (Homo sapiens)
inactive: all other assays above

Cc1c([N+](=O)[O-])c(C)c([N+](=O)[O-])c(C(C)(C)C)c1[N+](=O)[O-]
inactive: all assays above
